From ChEMBL document CHEMBL1649438, “Activities of ceftobiprole and other cephalosporins against extracellular and intracellular (THP-1 macrophages and keratinocytes) forms of methicillin-susceptible and methicillin-resistant Staphylococcus aureus” (Antimicrob Agents Chemother, 2009)
Converted amounts (≈) assume the structure as drawn.

Assays:
Staphylococcus aureus [1] = assay: Antimicrobial activity against hospital-acquired vancomycin-resistant Staphylococcus aureus VRS1 infected in human THP-1 cells assessed as bacterial count per mg of cell protein at low extracellular compound concentration after 24 hrs; assay type: functional
Outline: (§1)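 THP-1 macrophages infected as described previously, with a postphagocytosis inoculum of 1.5 × 10⁶ to 3.0 × 10⁶ CFU/mg cell protein. Cells were exposed 24 h to increasing extracellular antibiotic concentrations. Response is the change in log10 CFU/mg protein from the inoculum (n = 3), fitted to a Hill function. E0 and Emax were extrapolated to infinitely low and high concentrations. EC50 and static concentration (graphical interpolation) are expressed as multiples of the broth MIC at pH 5.5 or 7.4.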

Staphylococcus aureus [2] = assay: Antimicrobial activity against Panton-valentine leucocidin-positive community-acquired methicillin-resistant Staphylococcus aureus N4090440 infected in human THP-1 cells assessed as bacterial count per mg of cell protein at high extracellular compound concentration after 24 hrs; assay type: functional
Outline: (§2)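 THP-1 human macrophages infected with S. aureus (postphagocytosis inoculum 1.5 × 10^6 to 3.0 × 10^6 CFU/mg cell protein), then incubated 24 h with increasing extracellular antibiotic concentrations. Change in log10 CFU/mg cell protein from the postphagocytosis inoculum, n = 3. Hill function fitted on log-transformed data. Low-concentration value (E0) and high-concentration value (Emax) are extrapolated. Where a pH is given, concentrations are expressed as multiples of the broth MIC at that pH.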

Staphylococcus aureus [3] = assay: Antimicrobial activity against Panton-valentine leucocidin-positive community-acquired methicillin-resistant Staphylococcus aureus N4042228 infected in human THP-1 cells assessed as change in bacterial count after 24 hrs at pH 5.5; assay type: functional, organism-based; conditions: N4042228, THP-1, 24 h; outline: as §2
Staphylococcus aureus [4] = assay: Antimicrobial activity against Panton-valentine leucocidin-positive community-acquired methicillin-resistant Staphylococcus aureus STA 228 infected in human THP-1 cells assessed as bacterial count per mg of cell protein at high extracellular compound concentration after 24 hrs at pH 5.5; assay type: functional; outline: as §2
Staphylococcus aureus [5] = assay: Bacteriostatic activity against Panton-valentine leucocidin-positive community-acquired methicillin-resistant Staphylococcus aureus STA 228 infected in human THP-1 cells assessed as change in bacterial count after 24 hrs at pH 5.5; assay type: functional; outline: as §1
Staphylococcus aureus [6] = assay: Bacteriostatic activity against methicillin-susceptible Staphylococcus aureus […] infected in human THP-1 cells assessed as change in bacterial count after 24 hrs at pH 7.4; assay type: functional
Outline: (§3)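 Human THP-1 macrophage-like cells were infected with S. aureus to a postphagocytosis inoculum of 1.5 × 10^6 to 3.0 × 10^6 CFU/mg cell protein. Cells were then exposed 24 h to increasing extracellular antibiotic concentrations. Response was the log10 CFU change per mg protein from the postphagocytosis inoculum, n = 3. A Hill function was fitted on log-transformed axes. E0 and Emax were extrapolated to infinitely low and high concentrations. Cs was read by graphical interpolation. Concentrations were expressed as multiples of the broth MIC at pH 5.5 or pH 7.4.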

Staphylococcus aureus [7] = assay: Antimicrobial activity against methicillin-susceptible Staphylococcus aureus ATCC 11632 infected in human THP-1 cells assessed as change in bacterial count after 24 hrs at pH 7.4; assay type: functional, organism-based; conditions: ATCC 11632, THP-1, 24 h; outline: as §1
Staphylococcus aureus [8] = assay: Bacteriostatic activity against methicillin-susceptible Staphylococcus aureus ATCC 11632 infected in human THP-1 cells assessed as change in bacterial count after 24 hrs at pH 7.4; assay type: functional; outline: as §3
Staphylococcus aureus [9] = assay: Antimicrobial activity against hospital-acquired vancomycin-intermediate Staphylococcus aureus NRS126 infected in human THP-1 cells assessed as bacterial count per mg of cell protein at low extracellular compound concentration after 24 hrs at pH 5.5; assay type: functional; outline: as §1
Staphylococcus aureus [10] = assay: Bacteriostatic activity against hospital-acquired vancomycin-intermediate Staphylococcus aureus NRS126 infected in human THP-1 cells assessed as change in bacterial count after 24 hrs at pH 5.5; assay type: functional
Staphylococcus aureus [11] = assay: Bacteriostatic activity against methicillin-susceptible Staphylococcus aureus ATCC 11632 infected in human THP-1 cells assessed as change in bacterial count after 24 hrs at pH 5.5; assay type: functional; outline: as §3
Staphylococcus aureus [12] = assay: Antimicrobial activity against hospital-acquired methicillin-resistant Staphylococcus aureus ATCC 33592 infected in human THP-1 cells assessed as change in bacterial count after 24 hrs at pH 5.5; assay type: functional, organism-based; conditions: ATCC 33592, THP-1, 24 h; outline: as §1
Staphylococcus aureus [13] = assay: Antimicrobial activity against Panton-valentine leucocidin-positive community-acquired methicillin-resistant Staphylococcus aureus N4042228 infected in human THP-1 cells assessed as change in bacterial count after 24 hrs at pH 7.4; assay type: functional, organism-based; conditions: N4042228, THP-1, 24 h; outline: as §2
Staphylococcus aureus [14] = assay: Ratio of MIC for beta-lactamase-negative methicillin-susceptible Staphylococcus aureus ATCC 25923 by microdilution method at pH 7.4 to ratio of MIC for beta-lactamase-negative methicillin-susceptible Staphylococcus aureus ATCC 25923 by microdilution method at pH 5.5; assay type: functional
Outline: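 MICs were measured by broth microdilution, with the broth adjusted to pH 7.4 or pH 5.5 before inoculation. pH was confirmed at the end of the assay to within ±0.1 unit. The value is the fold decrease in MIC between pH 7.4 and pH 5.5.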

Staphylococcus aureus [15] = assay: Antimicrobial activity against methicillin-susceptible Staphylococcus aureus ATCC 25923 infected in human keratinocytes assessed as bacterial count per mg of cell protein at high extracellular compound concentration after 24 hrs; assay type: functional
Outline: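 Primary human skin keratinocytes were grown in defined keratinocyte serum-free medium and infected with S. aureus to 1.5 × 10^6 to 3.0 × 10^6 CFU/mg cell protein. Cells were exposed 24 h to increasing extracellular concentrations. Response was the log10 CFU change from the postphagocytosis inoculum, fitted by a Hill equation with slope 1. Cs is the concentration giving CFU equal to the original inoculum, found by graphical interpolation.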

Staphylococcus aureus [16] = assay: Antimicrobial activity against methicillin-resistant Staphylococcus aureus ATCC 33591 infected in human keratinocytes assessed as bacterial count per mg of cell protein at high extracellular compound concentration after 24 hrs; assay type: functional
Outline: (§4)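 Primary human skin keratinocytes were grown in defined keratinocyte serum-free medium, infected with a postphagocytosis inoculum of 1.5 × 10⁶ to 3.0 × 10⁶ CFU/mg cell protein, then exposed 24 h to increasing extracellular antibiotic concentrations. Change in log10 CFU/mg protein from the inoculum was fitted to a Hill equation with slope 1. E0 and Emax were extrapolated to infinitely low and high concentrations, in total drug mg/liter.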

Staphylococcus aureus [17] = assay: Antimicrobial activity against methicillin-resistant Staphylococcus aureus ATCC 33591 infected in human keratinocytes assessed as change in bacterial count after 24 hrs; assay type: functional, organism-based; conditions: ATCC 33591, 24 h; outline: as §4
Staphylococcus aureus [18] = assay: Antimicrobial activity against methicillin-susceptible Staphylococcus aureus […] infected in human THP-1 cells assessed as bacterial count per mg of cell protein at low extracellular compound concentration after 24 hrs; assay type: functional; outline: as §3
Staphylococcus aureus [19] = assay: Antimicrobial activity against methicillin-susceptible Staphylococcus aureus […] infected in human THP-1 cells assessed as bacterial count per mg of cell protein at high extracellular compound concentration after 24 hrs; assay type: functional; outline: as §3
Staphylococcus aureus [20] = assay: Antimicrobial activity against hospital-acquired vancomycin-intermediate Staphylococcus aureus NRS18 infected in human THP-1 cells assessed as bacterial count per mg of cell protein at low extracellular compound concentration after 24 hrs; assay type: functional; outline: as §3
Staphylococcus aureus [21] = assay: Antimicrobial activity against hospital-acquired vancomycin-intermediate Staphylococcus aureus NRS18 infected in human THP-1 cells assessed as change in bacterial count after 24 hrs; assay type: functional, organism-based; conditions: NRS18, THP-1, 24 h; outline: as §1

Nc1nc(/C(=N/O)C(=O)N[C@@H]2C(=O)N3C(C(=O)O)=C(/C=C4\CCN([C@@H]5CCNC5)C4=O)CS[C@H]23)ns1 [CEFTOBIPROLE] showed a log10cfu (Staphylococcus aureus [1]) of 2.57, a log10cfu (Staphylococcus aureus [2]) of -1.05 and an EC50 (Staphylococcus aureus [3]) of 0.54 × MIC. It also gave a log10cfu (Staphylococcus aureus [4]) of -1.02, an Activity (Staphylococcus aureus [5]) of 1.45 × MIC and an Activity (Staphylococcus aureus [6]) of 0.6 × MIC. The EC50 (Staphylococcus aureus [7]) was 0.2 × MIC, the Activity (Staphylococcus aureus [8]) was 0.6 × MIC and the log10cfu (Staphylococcus aureus [9]) was 2.63. The Activity (Staphylococcus aureus [10]) was 1.97 multiples of MIC, the Activity (Staphylococcus aureus [11]) was 1.19 × MIC and the EC50 (Staphylococcus aureus [12]) was 0.77 ×MIC. For the same compound, the EC50 (Staphylococcus aureus [13]) was 0.33 ×MIC, the “fold change (FC)” value (Staphylococcus aureus [14]) was 2 and the log10cfu (Staphylococcus aureus [15]) was -0.94. For the same compound, the log10cfu (Staphylococcus aureus [16]) was -1.14, the EC50 (Staphylococcus aureus [17]) was 1.08 µg/mL (≈ 2.02 µM) and the log10cfu (Staphylococcus aureus [18]) was 3.49. For the same compound, the log10cfu (Staphylococcus aureus [19]) was -1.15, the log10cfu (Staphylococcus aureus [20]) was 2.83 and the EC50 (Staphylococcus aureus [21]) was 0.26 µg/mL (≈ 0.486 µM).
